Data on twelve compounds can be found in ChEMBL document CHEMBL1144721, “Bioactive triterpene saponins from the roots of Phytolacca americana” (J Nat Prod, 2008).

The target of data set [1] is T1, ATP-dependent translocase ABCB1 (Homo sapiens, UniProt P08183). Briefly: Inhibition of P-glycoprotein-mediated multidrug resistance in human 2780AD cells assessed as calcein accumulation at 0.25 ug/mL relative to control. Type of data set: cell-based. Also on record: scale not given: the % may be the effect or the level left. Conditions: a2780 adr. In short, it runs like this:
(§1)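 Multidrug-resistant human ovarian cancer 2780AD cells exposed to compound at 0.25, 2.5 or 25 μg/mL. Intracellular calcein accumulation measured and expressed as the amount relative to an untreated control (% of control).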

The target in data set [2] is T1, ATP-dependent translocase ABCB1. The data set can be described thus: Inhibition of P-glycoprotein-mediated multidrug resistance in human 2780AD cells assessed as calcein accumulation at 2.5 ug/mL relative to control. Also on record: scale not given: the % may be the effect or the level left. The data set is classed as cell-based. The following applies: a2780 adr. The essentials: as §1

For data set [3] the target is unchanged. The data set can be described thus: Inhibition of P-glycoprotein-mediated multidrug resistance in human 2780AD cells assessed as calcein accumulation at 25 ug/mL relative to control. Type of data set: cell-based. Set-up: scale not given: the % may be the effect or the level left. The following applies: a2780 adr. The essentials: as §1
In another data set the test system is WI-38. The data set can be described thus: Cytotoxicity against human WI38 cells. The data set is classed as functional, cell-based. The essentials:
(§2)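 IC50 values are the mean of duplicate determinations.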

A further data set has as its system WI-38 VA13. The data set can be described thus: Cytotoxicity against human VA13 cells. The data set is classed as functional, cell-based. In short, it runs like this: as §2
In the next data set the test system is HepG2. The data set can be described thus: Cytotoxicity against human HepG2 cells. Type of data set: functional, cell-based. The essentials: as §2
Data set [4] relates to A549. Briefly: Cell viability of human A549 cells after 24 hrs by MTT assay. Type of data set: functional. In short, it runs like this: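 A549 cells incubated with serial dilutions of compound for 24 h. Viability (%) measured by MTT assay and used to derive IC50. Triplicate cultures.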
On the technique in general: Tetrazolium assays rely on reduction of a dye to a coloured formazan, in cell work by metabolically active cells.

Data set [5] deals with A549. Briefly: Antiinflammatory activity against human A549 cells assessed as inhibition of IL-1-alpha-induced ICAM1 expression after 6 hrs.

T1 sequence (P08183 whole entry): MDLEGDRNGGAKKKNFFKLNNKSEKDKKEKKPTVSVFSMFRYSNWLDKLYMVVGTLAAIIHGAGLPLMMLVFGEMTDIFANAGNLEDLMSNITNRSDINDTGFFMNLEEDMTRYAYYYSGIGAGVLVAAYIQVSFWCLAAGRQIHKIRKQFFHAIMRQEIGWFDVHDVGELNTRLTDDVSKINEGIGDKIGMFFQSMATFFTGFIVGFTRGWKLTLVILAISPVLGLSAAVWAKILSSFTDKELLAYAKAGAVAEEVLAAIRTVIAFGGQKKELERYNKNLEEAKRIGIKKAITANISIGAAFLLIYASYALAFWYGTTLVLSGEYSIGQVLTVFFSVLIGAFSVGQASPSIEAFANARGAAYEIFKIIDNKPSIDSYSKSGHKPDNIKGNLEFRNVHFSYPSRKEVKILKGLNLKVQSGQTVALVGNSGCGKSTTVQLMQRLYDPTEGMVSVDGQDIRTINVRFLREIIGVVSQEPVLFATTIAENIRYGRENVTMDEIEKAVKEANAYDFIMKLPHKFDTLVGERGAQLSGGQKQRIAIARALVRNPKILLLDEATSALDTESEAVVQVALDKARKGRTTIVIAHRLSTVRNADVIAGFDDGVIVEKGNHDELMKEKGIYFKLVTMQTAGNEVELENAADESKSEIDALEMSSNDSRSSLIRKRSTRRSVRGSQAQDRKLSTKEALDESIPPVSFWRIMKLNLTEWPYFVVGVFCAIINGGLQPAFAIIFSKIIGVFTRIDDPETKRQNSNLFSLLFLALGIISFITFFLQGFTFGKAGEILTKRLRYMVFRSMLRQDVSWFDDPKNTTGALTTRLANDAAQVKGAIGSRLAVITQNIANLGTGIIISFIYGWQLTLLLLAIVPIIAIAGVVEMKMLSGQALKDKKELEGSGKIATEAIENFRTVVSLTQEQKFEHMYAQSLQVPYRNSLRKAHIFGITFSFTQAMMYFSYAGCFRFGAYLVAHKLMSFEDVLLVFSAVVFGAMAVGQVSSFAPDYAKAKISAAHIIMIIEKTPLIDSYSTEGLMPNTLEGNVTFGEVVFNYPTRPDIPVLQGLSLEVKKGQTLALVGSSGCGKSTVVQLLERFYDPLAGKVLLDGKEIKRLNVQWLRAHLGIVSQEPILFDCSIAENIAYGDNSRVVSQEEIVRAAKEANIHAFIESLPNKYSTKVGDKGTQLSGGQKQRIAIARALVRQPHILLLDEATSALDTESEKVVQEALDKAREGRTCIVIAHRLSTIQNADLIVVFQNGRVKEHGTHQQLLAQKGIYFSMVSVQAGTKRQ

`COC(=O)[C@@]1(C)CC[C@]2(C(=O)O[C@@H]3O[C@H](CO)[C@@H](O)[C@H](O)[C@H]3O)CC[C@]3(C)C(=CC[C@@H]4[C@@]5(C)C[C@H](O)[C@H](O[C@@H]6OC[C@@H](OC7O[C@H](CO)[C@@H](O)[C@H](O)[C@H]7O)[C@H](O)[C@H]6O)[C@@](C)(CO)[C@@H]5CC[C@]43C)[C@@H]2C1` (stereo partly specified): the Activity in data set [1] was 124%; in data set [2] it was 129%; in data set [3] it was 123%; with A549 [4], above 1012 µM; with A549 [5] it was above 320 µM. In addition, the IC50 in the data set with WI-38, with WI-38 VA13 and in the data set on HepG2 was above 101 µM throughout.
With `COC(=O)[C@@]1(C)CC[C@]2(C(=O)O[C@@H]3O[C@H](CO)[C@@H](O)[C@H](O)[C@H]3O)CC[C@]3(C)C(=C[C@@H](O)[C@@H]4[C@@]5(C)C[C@H](O)[C@H](O[C@@H]6OC[C@@H](O[C@@H]7O[C@H](CO)[C@@H](O)[C@H](O)[C@H]7O)[C@H](O)[C@H]6O)[C@@](C)(CO)[C@@H]5CC[C@]43C)[C@@H]2C1`, the Activity was 121% in data set [1]; 119% in data set [2]; 124% in data set [3]; above 100 µM in the data set on A549 [4]; above 100 µM in the data set on A549 [5]. The IC50 with WI-38 was above 100 µM; in the data set on WI-38 VA13, 94 µM; in the data set with HepG2 it was above 100 µM.
As for `COC(=O)[C@@]1(C)CC[C@]2(C(=O)O)CC[C@]3(C)C(=CC[C@@H]4[C@@]5(C)C[C@H](O)[C@H](O[C@@H]6OC[C@@H](OC7O[C@H](CO)[C@@H](O)[C@H](O)[C@H]7O)[C@H](O)[C@H]6O)[C@@](C)(CO)[C@@H]5CC[C@]43C)[C@@H]2C1` (stereo partly specified), the Activity in data set [1] was 111%; in data set [2], 104%; in data set [3] it was 119%; in the data set on A549 [4] it was 661 µM; with A549 [5], above 383 µM. Besides, the results for the IC50 in the data set with WI-38, in the data set on WI-38 VA13 and with HepG2 were 7.1 µM, 117 µM and 102 µM, respectively.
On to `COC(=O)[C@@]1(C)CC[C@]2(C(=O)O[C@@H]3O[C@H](CO)[C@@H](O)[C@H](O)[C@H]3O)CC[C@]3(C)C(=CC[C@@H]4[C@@]5(C)CC[C@H](O[C@@H]6OC[C@@H](O[C@@H]7O[C@H](CO)[C@@H](O)[C@H](O)[C@H]7O)[C@H](O)[C@H]6O[C@@H]6O[C@H](CO)[C@@H](O)[C@H](O)[C@H]6O)[C@@](C)(CO)[C@@H]5CC[C@]43C)[C@@H]2C1`, for which the Activity in data set [1] was 126%; in data set [2], 106%; in data set [3] it was 123%; with A549 [4], above 88.2 µM; with A549 [5], above 88.2 µM. Further, the IC50 in the data set with WI-38, with WI-38 VA13 and in the data set on HepG2 was above 88.2 µM in each case.
For the compound `COC(=O)[C@@]1(C)CC[C@]2(C(=O)O[C@@H]3O[C@H](CO)[C@@H](O)[C@H](O)[C@H]3O)CC[C@]3(C)C(=C[C@@H](OC)[C@@H]4[C@@]5(C)C[C@H](O)[C@H](O[C@@H]6OC[C@@H](O[C@@H]7O[C@H](CO)[C@@H](O)[C@H](O)[C@H]7O)[C@H](O)[C@H]6O)[C@@](C)(CO)[C@@H]5CC[C@]43C)[C@@H]2C1`, the Activity in data set [1] was 105%; in data set [2], 100%; in data set [3] it was 108%; in the data set on A549 [4] it was above 98.2 µM; in the data set on A549 [5], above 98.2 µM. For the same compound, the IC50 in the data set with WI-38, with WI-38 VA13 and in the data set on HepG2 was above 98.2 µM each time.
`COC(=O)[C@@]1(C)CC[C@]2(C(=O)O[C@@H]3O[C@H](CO)[C@@H](O)[C@H](O)[C@H]3O)CC[C@]3(C)C(=CC[C@@H]4[C@@]5(C)C[C@H](O)[C@H](O[C@@H]6OC[C@@H](O)[C@H](O)[C@H]6O)[C@@](C)(CO)[C@@H]5CC[C@]43C)[C@@H]2C1`: the Activity was 141% in data set [1]; 132% in data set [2]; 143% in data set [3]; above 121 µM in the data set on A549 [4]; above 121 µM with A549 [5]. Moreover, the IC50 was above 121 µM in the data set with WI-38, 95.2 µM in the data set with WI-38 VA13 and above 121 µM with HepG2.
On to `COC(=O)[C@@]1(C)CC[C@]2(C(=O)O[C@@H]3O[C@H](CO)[C@@H](O)[C@H](O)[C@H]3O)CC[C@]3(C)C(=CC[C@@H]4[C@@]5(C)CC(=O)[C@H](O[C@@H]6OC[C@@H](O[C@@H]7O[C@H](CO)[C@@H](O)[C@H](O)[C@H]7O)[C@H](O)[C@H]6O)[C@@](C)(CO)[C@@H]5CC[C@]43C)[C@@H]2C1`, for which the Activity in data set [1] is 98%; in data set [2], 115%; in data set [3], 120%; in the data set on A549 [4], above 101 µM; in the data set with A549 [5], above 101 µM. In addition, the IC50 in the data set on WI-38, in the data set on WI-38 VA13 and in the data set with HepG2 was above 101 µM each time.
Take `COC(=O)[C@@]1(C)CC[C@]2(C(=O)O[C@@H]3O[C@H](CO)[C@@H](O)[C@H](O)[C@H]3O)CC[C@]3(C)C(=CC[C@@H]4[C@@]5(C)CC[C@H](O[C@@H]6OC[C@@H](O)[C@H](O[C@@H]7OC[C@@H](O)[C@H](O)[C@H]7O[C@@H]7O[C@H](CO)[C@@H](O)[C@H](O)[C@H]7O[C@@H]7O[C@@H](C)[C@H](O)[C@@H](O)[C@H]7O)[C@H]6O)[C@@](C)(CO)[C@@H]5CC[C@]43C)[C@@H]2C1`: the Activity in data set [1] is 93%; in data set [2], 68%; in data set [3], 94%; in the data set on A549 [4], above 89 µM; with A549 [5], above 89 µM. The IC50 with WI-38, with WI-38 VA13 and with HepG2 was above 89 µM each time.
For the compound `COC(=O)[C@@]1(C)CC[C@]2(C(=O)O[C@@H]3O[C@H](CO)[C@@H](O)[C@H](O)[C@H]3O)CC[C@]3(C)C(=CC[C@@H]4[C@@]5(C)CC[C@H](O[C@@H]6OC[C@@H](OC7O[C@H](CO)[C@@H](O)[C@H](O)[C@H]7O)[C@H](O)[C@H]6O)[C@@](C)(CO)[C@@H]5CC[C@]43C)[C@@H]2C1` (stereo partly specified), the Activity in data set [1] was 124%; in data set [2], 101%; in data set [3] it was 126%; in the data set on A549 [4], above 103 µM; in the data set with A549 [5], above 103 µM. Further, the IC50 in the data set on WI-38, in the data set with WI-38 VA13 and in the data set on HepG2 was above 103 µM each time.
For `COC(=O)[C@@]1(C)CC[C@]2(C(=O)O)CC[C@]3(C)C(=C[C@@H](OC)[C@@H]4[C@@]5(C)C[C@H](O)[C@H](O[C@@H]6OC[C@@H](O[C@@H]7O[C@H](CO)[C@@H](O)[C@H](O)[C@H]7O)[C@H](O)[C@H]6O)[C@@](C)(CO)[C@@H]5CC[C@]43C)[C@@H]2C1`, the Activity was 118% in data set [1]; 123% in data set [2]; 135% in data set [3]; above 118 µM in the data set with A549 [4]; above 118 µM in the data set on A549 [5]. Moreover, the IC50 in the data set on WI-38, in the data set on WI-38 VA13 and with HepG2 was above 118 µM in each case.
On to `COC(=O)[C@@]1(C)CC[C@]2(C(=O)O[C@@H]3O[C@H](CO)[C@@H](O)[C@H](O)[C@H]3O)CC[C@]3(C)C(=CC(=O)[C@@H]4[C@@]5(C)C[C@H](O)[C@H](O[C@@H]6OC[C@@H](OC7O[C@H](CO)[C@@H](O)[C@H](O)[C@H]7O)[C@H](O)[C@H]6O)[C@@](C)(CO)[C@@H]5CC[C@]43C)[C@@H]2C1` (stereo partly specified), for which the Activity in data set [1] was 119%; in data set [2], 135%; in data set [3], 155%; with A549 [4], above 98.8 µM; with A549 [5] it was above 98.8 µM. Further, the IC50 in the data set with WI-38 was above 98.8 µM; in the data set on WI-38 VA13 it was above 98.8 µM; with HepG2, 97.4 µM.
As for `COC(=O)[C@@]1(C)CC[C@]2(C(=O)O)CC[C@]3(C)C(=CC[C@@H]4[C@@]5(C)C[C@H](O)[C@H](O[C@@H]6OC[C@@H](O)[C@H](O)[C@H]6O)[C@@](C)(CO)[C@@H]5CC[C@]43C)[C@@H]2C1` [PHYTOLACCOSIDE B], the Activity in data set [1] is 128%; in data set [2] it was 117%; in data set [3], 123%; in the data set with A549 [4] it was 265 µM; with A549 [5], 253 µM. Moreover, the IC50 in the data set with WI-38 amounted to 36.2 µM; in the data set on WI-38 VA13 it was 68.9 µM; in the data set on HepG2, 74.7 µM.

By IC50 is commonly meant the midpoint of a concentration-inhibition curve.
